Assays:
[1] = target: T1, 5-hydroxytryptamine receptor 1A (Homo sapiens, UniProt P08908); assay: Displacement of [3H]-8-OH-DPAT from human 5HT1AR expressed in HEK293 cell membranes after 1 hr by microbeta counting method
T1 sequence (P08908 whole entry): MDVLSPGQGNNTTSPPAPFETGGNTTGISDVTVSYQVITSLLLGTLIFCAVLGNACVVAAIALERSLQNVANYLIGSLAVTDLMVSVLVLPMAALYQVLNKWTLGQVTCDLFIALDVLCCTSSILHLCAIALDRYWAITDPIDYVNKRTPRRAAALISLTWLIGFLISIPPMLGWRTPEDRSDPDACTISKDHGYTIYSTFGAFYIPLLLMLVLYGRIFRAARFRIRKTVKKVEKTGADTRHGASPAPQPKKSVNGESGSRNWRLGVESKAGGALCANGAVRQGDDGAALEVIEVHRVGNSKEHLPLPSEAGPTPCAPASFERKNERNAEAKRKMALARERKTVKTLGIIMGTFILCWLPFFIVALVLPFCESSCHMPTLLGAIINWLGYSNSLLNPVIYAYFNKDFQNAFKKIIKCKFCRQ
Outline: (§1)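 HEK293 (5-HT1A, 5-HT6, 5-HT7b, D2L) or CHO-K1 (5-HT2A) membranes, all Tris–HCl with 4 mM MgCl2 plus receptor-specific EDTA/pargyline/ascorbate (D2L adds NaCl, KCl, CaCl2). Nonspecific binding: 10 μM 5-HT (5-HT1A, 5-HT7), chlorpromazine (5-HT2A), methiothepine (5-HT6), haloperidol (D2L). Triplicate, 7–8 concentrations (10⁻¹¹–10⁻⁴ M), filtration; Ki via Cheng–Prusoff, mean of three experiments.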

[2] = target: 5-hydroxytryptamine receptor 2A (Homo sapiens, UniProt P28223); assay: Displacement of [3H]-Ketanserin from human 5HT2AR expressed in CHO-K1 cell membranes after 1.5 hrs by microbeta counting method; outline: as §1
[3] = target: 5-hydroxytryptamine receptor 7 (Homo sapiens, UniProt P34969); assay: Displacement of [3H]-5-CT from human 5HT7BR expressed in HEK293 cell membranes after 1 hr by microbeta counting method
Outline: as §1, with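 “experiments. Incubation 1 h 37 °C; 5-HT1A 1 h and 5-HT2A 1.5 h, room temperature.” for “experiments.”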

[4] = target: D(3) dopamine receptor (Homo sapiens) (UniProt P35462); assay: Displacement of [3H]methyl-spiperone from recombinant human dopamine D3 receptor at 1 uM after 60 mins by scintillation counting relative to control
[5] = target: Histamine H1 receptor (Homo sapiens) (UniProt P35367); assay: Displacement of [3H]pyrilamine from recombinant human histamine H1 receptor at 1 uM after 60 mins by scintillation counting relative to control
[6] = target: T2, Muscarinic acetylcholine receptor M1 (Homo sapiens) (UniProt P11229); assay: Displacement of [3H]pirenzepine from recombinant human muscarinic M1 receptor at 1 uM after 60 mins by scintillation counting relative to control
T2 sequence (whole entry): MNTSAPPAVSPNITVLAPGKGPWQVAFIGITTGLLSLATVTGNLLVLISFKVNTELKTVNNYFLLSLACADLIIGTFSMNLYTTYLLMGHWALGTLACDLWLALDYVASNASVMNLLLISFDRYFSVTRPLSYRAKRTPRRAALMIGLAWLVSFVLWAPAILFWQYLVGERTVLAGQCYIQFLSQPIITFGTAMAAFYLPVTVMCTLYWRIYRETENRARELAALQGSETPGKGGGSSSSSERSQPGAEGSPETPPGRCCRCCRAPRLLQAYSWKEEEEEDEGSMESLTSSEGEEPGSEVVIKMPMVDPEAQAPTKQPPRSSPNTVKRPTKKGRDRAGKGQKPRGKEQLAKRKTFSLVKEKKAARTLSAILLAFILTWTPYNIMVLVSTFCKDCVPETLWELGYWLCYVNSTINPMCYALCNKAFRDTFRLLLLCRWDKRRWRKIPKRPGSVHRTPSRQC

Cytochrome P450 3A4 = Cytochrome P450 3A4 (Homo sapiens, UniProt P08684); assay: Inhibition of CYP3A4 (unknown origin) at 0.025 to 25 uM after 2 hrs by firefly luciferase-luminescence based P450-glo assay; format: ADME
Outline: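 Recombinant CYP3A4 or CYP2D6 incubated 2 h with test compound (0.025–25 μM final) and an isoform-specific luciferin derivative. Firefly luciferase then added, and luminescence is proportional to D-luciferin formed. Reference inhibitors: ketoconazole (CYP3A4) and quinidine (CYP2D6, 0.1–100 nM).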

5-hydroxytryptamine receptor 7, sequence (P34969 whole entry): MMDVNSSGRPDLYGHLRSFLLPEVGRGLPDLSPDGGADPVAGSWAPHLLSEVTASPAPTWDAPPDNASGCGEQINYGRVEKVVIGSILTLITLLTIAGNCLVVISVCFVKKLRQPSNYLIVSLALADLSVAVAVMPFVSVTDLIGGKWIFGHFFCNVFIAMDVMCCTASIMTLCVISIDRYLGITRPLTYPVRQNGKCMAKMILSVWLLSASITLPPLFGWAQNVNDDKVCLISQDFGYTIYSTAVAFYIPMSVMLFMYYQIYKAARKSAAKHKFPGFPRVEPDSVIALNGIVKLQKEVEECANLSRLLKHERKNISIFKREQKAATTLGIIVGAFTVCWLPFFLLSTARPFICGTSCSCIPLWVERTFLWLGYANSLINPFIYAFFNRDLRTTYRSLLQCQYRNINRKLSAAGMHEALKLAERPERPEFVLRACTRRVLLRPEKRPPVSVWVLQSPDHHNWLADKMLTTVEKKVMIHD
5-hydroxytryptamine receptor 2A, sequence (P28223 whole entry): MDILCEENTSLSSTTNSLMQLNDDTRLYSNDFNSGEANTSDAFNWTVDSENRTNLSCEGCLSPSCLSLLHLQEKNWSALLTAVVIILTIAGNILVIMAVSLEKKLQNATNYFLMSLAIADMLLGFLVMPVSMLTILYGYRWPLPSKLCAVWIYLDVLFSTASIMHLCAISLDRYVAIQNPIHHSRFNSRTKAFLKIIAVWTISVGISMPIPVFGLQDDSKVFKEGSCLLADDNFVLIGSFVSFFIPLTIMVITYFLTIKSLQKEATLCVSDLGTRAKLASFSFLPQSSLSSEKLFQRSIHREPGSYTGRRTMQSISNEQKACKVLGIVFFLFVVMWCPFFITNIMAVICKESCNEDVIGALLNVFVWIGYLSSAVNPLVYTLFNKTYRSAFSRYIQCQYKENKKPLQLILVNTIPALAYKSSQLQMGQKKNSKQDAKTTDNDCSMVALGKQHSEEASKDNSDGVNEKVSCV
Histamine H1 receptor (Homo sapiens), sequence (P35367 whole entry): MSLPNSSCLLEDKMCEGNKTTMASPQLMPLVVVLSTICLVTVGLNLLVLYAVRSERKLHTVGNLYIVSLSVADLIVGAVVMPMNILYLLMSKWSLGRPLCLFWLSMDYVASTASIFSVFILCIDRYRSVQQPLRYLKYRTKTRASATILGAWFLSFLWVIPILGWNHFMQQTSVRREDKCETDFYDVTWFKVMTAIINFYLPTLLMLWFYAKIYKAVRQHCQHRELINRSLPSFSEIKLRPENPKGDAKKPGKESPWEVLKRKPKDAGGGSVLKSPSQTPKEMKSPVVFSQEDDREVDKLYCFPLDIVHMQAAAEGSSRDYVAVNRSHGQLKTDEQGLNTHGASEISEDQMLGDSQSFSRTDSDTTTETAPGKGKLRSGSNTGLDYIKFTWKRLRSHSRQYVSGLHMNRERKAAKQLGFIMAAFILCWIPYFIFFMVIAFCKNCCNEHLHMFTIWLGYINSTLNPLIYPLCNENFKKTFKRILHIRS
D(3) dopamine receptor (Homo sapiens), sequence (P35462 whole entry): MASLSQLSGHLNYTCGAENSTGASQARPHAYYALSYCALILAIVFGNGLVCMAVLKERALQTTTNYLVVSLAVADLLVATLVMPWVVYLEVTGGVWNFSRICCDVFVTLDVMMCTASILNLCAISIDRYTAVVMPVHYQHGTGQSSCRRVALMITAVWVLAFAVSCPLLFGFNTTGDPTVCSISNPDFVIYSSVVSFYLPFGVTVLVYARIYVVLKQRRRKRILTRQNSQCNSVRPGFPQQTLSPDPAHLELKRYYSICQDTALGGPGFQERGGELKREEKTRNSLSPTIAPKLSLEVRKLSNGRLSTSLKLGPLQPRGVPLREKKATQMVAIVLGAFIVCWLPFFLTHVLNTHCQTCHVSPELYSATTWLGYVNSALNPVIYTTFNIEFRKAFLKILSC
Cytochrome P450 3A4, sequence (P08684 whole entry, canonical isoform): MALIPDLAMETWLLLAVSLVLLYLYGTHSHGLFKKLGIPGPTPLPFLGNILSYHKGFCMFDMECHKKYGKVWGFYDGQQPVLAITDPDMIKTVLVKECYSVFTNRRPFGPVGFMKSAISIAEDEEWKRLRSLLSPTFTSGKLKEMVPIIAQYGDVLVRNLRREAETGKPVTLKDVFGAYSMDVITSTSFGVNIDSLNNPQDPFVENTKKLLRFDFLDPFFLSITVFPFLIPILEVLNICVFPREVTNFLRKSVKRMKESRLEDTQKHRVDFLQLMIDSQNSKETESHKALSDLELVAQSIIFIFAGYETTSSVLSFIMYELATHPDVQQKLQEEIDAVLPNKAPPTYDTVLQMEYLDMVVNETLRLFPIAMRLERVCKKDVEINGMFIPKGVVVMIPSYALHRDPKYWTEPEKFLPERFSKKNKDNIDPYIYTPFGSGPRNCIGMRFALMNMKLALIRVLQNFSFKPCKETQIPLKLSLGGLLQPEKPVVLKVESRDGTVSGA

- Ki [1]: 2790 nM
- Ki [2]: 441 nM
- Ki [3]: 12300 nM
- inhibition [4]: 18%
- inhibition [5]: -4.9%
- inhibition [6]: 3%
- inhibition (INH) (Cytochrome P450 3A4): Not Active
Structure (SMILES): CCc1nc2c(N3CCNCC3)ccnc2n1Cc1cccc(F)c1

From ChEMBL document CHEMBL4145461, “Novel non-sulfonamide 5-HT6 receptor partial inverse agonist in a group of imidazo[4,5-b]pyridines with cognition enhancing properties” (Eur J Med Chem, 2018)
